Assay results collected from several papers.
Compare with care: the assays were run in different laboratories.
Target: Carbonic anhydrase 1 (CA1, Homo sapiens, UniProt P00915)
Observed: enzyme activity
Mode: inhibitor

CC1(C(=O)Nc2nnc(S(N)(=O)=O)s2)CCC1 — Ki (stopped-flow): 0.334 µM
COc1ccc(OC(=O)c2ccc(=O)oc2)cc1 — Ki (stopped-flow): > 100 µM
COc1ccnc(C[S+]([O-])c2nc3ccc(OC(F)F)cc3[nH]2)c1OC (centres unmarked) — Ki: 7.16 µM
CC(C)(C)CCC(=O)Nc1nnc(S(N)(=O)=O)s1 — Ki (stopped-flow): 0.267 µM
Nc1nc2c(ncn2COCCO)c(=O)[nH]1 — Ki: 7.31 µM
O=C(Oc1ccc(Cl)cc1)c1ccc(=O)oc1 — Ki (stopped-flow): > 100 µM
CN1CCC(=C2c3ccccc3CC(=O)c3sccc32)CC1 — Ki: 6.98 µM
CC1CCCC(C(=O)Nc2nnc(S(N)(=O)=O)s2)C1 (centres unmarked) — Ki (stopped-flow): 0.0827 µM
O=C(OCc1cn(-c2ccc([N+](=O)[O-])cc2)nn1)c1ccc(=O)oc1 — Ki (stopped-flow): > 100 µM
Cc1cc(=O)oc2cc(OCCCCSC#N)ccc12 — Ki (stopped-flow): > 100 µM
NS(=O)(=O)c1nnc(NC(=O)CCC2CCCCO2)s1 (centres unmarked) — Ki (stopped-flow): 0.75 µM
C#CCNC(=O)c1ccc(=O)oc1 — Ki (stopped-flow): > 100 µM
Cn1cnc([N+](=O)[O-])c1Sc1ncnc2nc[nH]c12 — Ki: 12.4 µM
O=C(Oc1ccccc1)c1ccc(=O)oc1 — Ki (stopped-flow): > 100 µM
N#CSCc1cc(=O)oc2cc(O)ccc12 — Ki (stopped-flow): > 100 µM
CN(C/C=C/C#CC(C)(C)C)Cc1cccc2ccccc12 — Ki: 20.6 µM
CC1CCC(CC(=O)Nc2nnc(S(N)(=O)=O)s2)CC1 (centres unmarked) — Ki (stopped-flow): 0.0692 µM
O=C(O)c1cccc(=O)o1 — Ki (stopped-flow): > 100 µM
CC(C(=O)Nc1nnc(S(N)(=O)=O)s1)C1CCCCC1 (centres unmarked) — Ki (stopped-flow): 0.0475 µM
Cc1cncc(CN2CCC(=C3c4ccc(Cl)cc4CCc4cccnc43)CC2)c1 — Ki (absorbance): 9.95 µM
